TAAR1 agonist: agonists of human TAAR1; CHO RD-HGA16 TAAR1, Fluo-8 calcium fluorescence; vehicle wells 0%, saturating PEA agonist 100%; Q96RJ0; hit rate 0.99% among 360,000; activation, % at 3 µM;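 active = activation above the mean activation of all test compounds in the run plus 3 SD, cut at about 38% in these data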
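System: CHO-derived RD-HGA16 cells with stable Gα16 and human TAAR1. Times: 17-24 h plating, Fluo-8 75 min 37 °C, 30 min RT. Measured by: calcium-sensitive Fluo-8 signal, excitation 470-495, emission 515-575 nm. Read-out basis: % activation relative to PEA EC100 response. Control set: DMSO and PEA EC100. Repeats: no replicates (n 1).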
GPR7 antagonist: antagonists of human GPR7 (neuropeptides B/W receptor 1); hit rate 1.1% among 290,000; inhibition, % at 4.4 µM; P48145; GPR7-expressing cells, fluorescence antagonist assay; in the data active = inhibition above about 16%, passing the limit was not always enough;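 note: cells stimulated with the agonist NPW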
Target sequence (P48145 whole entry, looked up): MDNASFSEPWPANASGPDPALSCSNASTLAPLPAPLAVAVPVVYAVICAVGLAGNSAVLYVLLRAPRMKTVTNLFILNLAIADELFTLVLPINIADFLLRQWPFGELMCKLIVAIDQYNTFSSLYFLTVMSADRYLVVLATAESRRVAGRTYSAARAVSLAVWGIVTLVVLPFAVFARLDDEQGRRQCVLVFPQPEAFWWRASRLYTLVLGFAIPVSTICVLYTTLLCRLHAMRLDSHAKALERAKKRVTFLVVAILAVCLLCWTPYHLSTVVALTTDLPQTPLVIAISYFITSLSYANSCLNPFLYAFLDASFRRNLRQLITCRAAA
CHO parental Ca: counter-screen: ATP calcium response change in parental CHO cells; parental CHO-K1, ATP-induced calcium, Fluo-8 fluorescence; inhibition, % at 5.6 µM; hit rate 0.63% among 330,000;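 active = inhibition above that plate's mean sample inhibition plus 3 SD, cut at about 26% in these data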
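Test system: untransfected parental CHO cell line; also added: ATP stimulus; dosing: 5.6 µM, single dose; signal: calcium-sensitive Fluo-8 fluorescence; measure: percent inhibition of ATP-evoked calcium rise, normalized to controls; benchmarks: low control ATP plus DMSO, high control DMSO only; replication: one well per compound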
TAAR1 antagonist: human TAAR1 antagonism; hit rate 1.5% among 360,000; inhibition, % at 3 µM; AID 624466; Q96RJ0; CHO RD-HGA16 TAAR1, Fluo-8 calcium fluorescence, antagonist;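 active = inhibition above a per-plate cutoff, the mean inhibition of test compounds on that plate plus 3 SD, cut at about 49% in these data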
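Test system – hTAAR1-expressing CHO RD-HGA16 cells, Gα16-coupled · Reagent – β-PEA at EC80 concentration, post-compound challenge · Compound dosing – 3 µM, single point · Timing – 140 s kinetic read after compound, 140 s after agonist · Detection – Fluo-8 intracellular calcium dye fluorescence, real-time kinetic reads · Control set – DMSO and EC80 PEA controls · Repeats – n of 1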
OX1R antag-1: antagonists of human orexin 1 receptor | CHO/OX1R cells, Fluo-8 calcium fluorescence, orexin A | inhibition, % at 5 µM | hit rate 0.43% among 330,000;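 active = inhibition above its plate's threshold, mean inhibition of all tested compounds on the plate plus 3 SD, cut at about 37% in these data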
OX1R antag-2: OX1R (human) antagonism | O43613 | OX1R-expressing cells, FRET antagonist read-out | inhibition, % at 6.6 µM | hit rate 1.8% among 330,000; in the data active = inhibition mostly above about 38%, no sharp cut-off; inactive = mostly below about 40%
TAAR1 ag conf: confirmation of human TAAR1 agonists; shares compounds with TAAR1 agonist; CHO RD-HGA16 TAAR1, Fluo-8 calcium fluorescence; scaled: DMSO 0%, maximal phenethylamine 100%; activation, % at 3 µM; hit rate 82% among 2,400; AID 651783;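 active = activation above a cutoff set at the run's mean compound activation plus 3 SD, cut at about 39% in these data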
Ga16 nonsel ag: nonselective agonist in parental cells, TAAR1 agonist counter-screen; shares compounds with TAAR1 agonist; CHO-Ga16 parental, Fluo-8 calcium fluorescence; normalized to maximal ATP response, DMSO zero; activation, % at 3 µM; hit rate 50% among 2,400; AID 651787;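 active = activation above the run cutoff, the mean activation over all tested wells plus 3 SD, cut at about 12% in these data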
TAAR1 desensitize: human TAAR1 agonist that also desensitizes the receptor | shares compounds with TAAR1 agonist | inhibition, % at 3 µM | AID 651951 | hit rate 46% among 2,400 | CHO RD-HGA16 hTAAR1, Fluo-8 calcium, beta-PEA response inhibition;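 active = inhibition above the run cutoff, the mean inhibition of all test compounds plus 3 SD, cut at about 49% in these data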;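 note: beta-PEA stimulus applied at its EC80; loss of beta-PEA calcium signal after compound pretreatment read as receptor desensitization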
Ga16 antag count: nonselective Ga16 antagonism, counter-screen; hit rate 39% among 2,400; shares compounds with TAAR1 agonist; inhibition, % at 3 µM; CHO-Ga16 ATP-induced calcium, Fluo-8 fluorescence;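 active = inhibition above the plate's mean compound inhibition plus 3 SD, computed per plate, cut at about 22% in these data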
Large screens that a line does not name were inactive (follow-up assays come after a bar, where shown). The list is not random: actives were taken first. Their share in the collection is about 4.5%.

C[C@H](CO)N1C[C@H](C)[C@@H](CN(C)S(=O)(=O)c2ccccc2)Oc2c(NS(=O)(=O)c3ccc(F)cc3)cccc2C1=O	none (no result: GPR7 antagonist)
CC(CNC(=O)[C@H]1O[C@@H](n2cnc3c(=O)[nH]c(N)nc32)[C@H](O)[C@@H]1O)c1ccccc1 (stereo partly drawn)	TAAR1 agonist 84, TAAR1 antagonist 66 (no result: GPR7 antagonist, CHO parental Ca, OX1R antag-1, OX1R antag-2) | TAAR1 ag conf 94 | Ga16 nonsel ag inactive | TAAR1 desensitize 80 | Ga16 antag count inactive
COc1ccc(C(CCN2CCCCC2)c2c(OC)cc(OC)c3c(-c4ccccc4)cc(=O)oc23)cc1 (stereo not drawn)	TAAR1 agonist 68 (no result: GPR7 antagonist) | TAAR1 ag conf 66 | Ga16 nonsel ag 42 | TAAR1 desensitize 53 | Ga16 antag count 48
CN(CC(=O)Nc1ccccc1C(F)(F)F)Cc1c(O)ccc2ccccc12	TAAR1 agonist 66 | TAAR1 ag conf inactive | Ga16 nonsel ag inactive | TAAR1 desensitize inactive | Ga16 antag count inactive
COCc1[nH]nc2c1C(c1ccc(C)cc1)N(Cc1ccccc1)C2=O (stereo not drawn)	none (no result: GPR7 antagonist, CHO parental Ca, OX1R antag-1, OX1R antag-2)
O=C(OCCN1C(=O)c2cccc3c(N4CCOCC4)ccc(c23)C1=O)c1ccccc1Cl	TAAR1 agonist 128, CHO parental Ca 91, TAAR1 antagonist 105, OX1R antag-1 82, OX1R antag-2 69 | TAAR1 ag conf 93 | Ga16 nonsel ag 94 | TAAR1 desensitize 95 | Ga16 antag count 86
O=C(c1ccc(F)cc1)C1CCN(C(=S)NCC2CCCO2)CC1 (stereo not drawn)	none
O=S(=O)(Nc1cccnc1)c1ccc(C2CCCCC2)cc1	TAAR1 agonist 55.7, CHO parental Ca 34.7, OX1R antag-1 42.1 | TAAR1 ag conf 71.2 | Ga16 nonsel ag 27.7 | TAAR1 desensitize inactive | Ga16 antag count 30.8
Cc1cc(NS(=O)(=O)c2ccccc2)c(C)c(Cl)c1O	TAAR1 agonist 55 (no result: GPR7 antagonist) | TAAR1 ag conf 67 | Ga16 nonsel ag 26 | TAAR1 desensitize inactive | Ga16 antag count inactive
COCCCN1C(=O)c2ccc(C(=O)NCCc3ccccc3)cc2C1=O	none
O=C(NNC(=S)NC(=O)C12CC3CC(CC(C3)C1)C2)c1ccncc1	TAAR1 agonist 155, TAAR1 antagonist 93 | TAAR1 ag conf 122 | Ga16 nonsel ag 103 | TAAR1 desensitize 72 | Ga16 antag count 55
COc1ccc(C=O)cc1COc1ccc2c(c1)OCO2	none (no result: GPR7 antagonist, CHO parental Ca, OX1R antag-1, OX1R antag-2)
NC(Cc1ccc(Cl)cc1)c1csc(Nc2nccc(C(F)(F)F)n2)n1 (stereo not drawn)	TAAR1 agonist 55 (no result: GPR7 antagonist, CHO parental Ca, OX1R antag-1, OX1R antag-2) | TAAR1 ag conf 88 | Ga16 nonsel ag 62 | TAAR1 desensitize 74 | Ga16 antag count 73
COc1ccccc1N1CCN(C(=O)c2cc3cc(C)ccc3[nH]2)CC1	none
COc1cccc(-c2cc(C(=O)NC3CCCCC3)no2)c1	none
CN(C)c1ccc(N=C/C=C2\N(C)c3ccccc3C2(C)C)cc1	TAAR1 agonist 47 | TAAR1 ag conf 74 | Ga16 nonsel ag 14 | TAAR1 desensitize inactive | Ga16 antag count inactive
CCc1ccccc1NC(=O)C1CCCN(c2nccc(C)n2)C1 (stereo not drawn)	none
CC(C)N(C)c1ncnc2c1ncn2[C@H]1CN(CCc2ccccc2)C[C@@H](CO)O1	TAAR1 agonist 47.6 (no result: GPR7 antagonist, CHO parental Ca, OX1R antag-1, OX1R antag-2) | TAAR1 ag conf 62.8 | Ga16 nonsel ag inactive | TAAR1 desensitize inactive | Ga16 antag count inactive
CCOc1ccc(NC(=S)c2ccncc2)cc1	none
Cc1nc(SCC(=O)N(CC(C)C)C2CCS(=O)(=O)C2)c(C#N)c(C)c1C (stereo not drawn)	none (no result: GPR7 antagonist, CHO parental Ca, OX1R antag-1, OX1R antag-2)
O=C(Nc1ccccc1F)N1CCc2ccccc2C1	TAAR1 agonist 50.0 (no result: CHO parental Ca, OX1R antag-1, OX1R antag-2) | TAAR1 ag conf 40.4 | Ga16 nonsel ag inactive | TAAR1 desensitize inactive | Ga16 antag count inactive
Clc1ccc2nc(-c3cccc(SC4CCCCC4)c3)c(NCc3ccccc3)n2c1	none (no result: GPR7 antagonist)
Cc1nc2c(C(F)(F)F)cccc2c2c1CCS2	none
CC1OC2CC(=O)OC2C2=C1C(=O)c1c(O)cccc1C2=O (stereo not drawn)	TAAR1 agonist 64, TAAR1 antagonist 58 (no result: GPR7 antagonist, CHO parental Ca, OX1R antag-1, OX1R antag-2) | TAAR1 ag conf 69 | Ga16 nonsel ag 41 | TAAR1 desensitize 71 | Ga16 antag count 62

Screens deposited in PubChem by The Scripps Research Institute Molecular Screening Center.
